In series [1] the test system is Jurkat-CN cells. Description: PS exposure. It counts as cell-based, human. Particulars: 24 h. The essentials:
(§1)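 Jurkat cells with Bak knocked down by RNA interference, and empty-vector controls (CN), were exposed to test compound for 24 h; cisplatin at 25 μM served as reference. Samples were diluted to 1 ml and read by flow cytometry.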

Series [2] has as its system Jurkat-shBak cells. Description: PS exposure. It is filed as cell-based, human. The note with it: 24 h. In outline:
as §1

For series [3], the system named is Jurkat cells. Kind of series: Cytotoxicity, cell death by annexinV-PE labeling and flow cytometry, 24 h. It is filed as cell-based, human. In outline:
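Jurkat (clone E6.1) in RPMI 1640 with 5% FCS, L-glutamine and penicillin/streptomycin, seeded at 3×10⁵ cells/ml. Cells were exposed to a range of test compound concentrations for 24 h. Fluorescent cells were counted by flow cytometry. Values are mean ± SD of three independent experiments.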
(In flow cytometry, cells or beads pass a laser one at a time.)

Series [4] has as its system Jurkat-shBak cells. Kind of series: Necrotic versus apoptotic cell death, Trypan blue staining and morphology. It is filed as cell-based, human. The note with it: 24 h.
The conditions of series [5]: cited from earlier work.
In series [6] the test system is Jurkat cells. Description: Protection by antioxidants. It counts as cell-based, human. Particulars: 24 h, superoxide scavenger MnTBAP. The essentials:
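Jurkat cells were cultured for 24 h with test compound alone or together with MnTBAP (superoxide anion scavenger), glutathione or N-acetylcysteine. Collapse of mitochondrial transmembrane potential was measured at the end by flow cytometry. Values are mean ± SD of 4 independent experiments.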

Series [7] has as its system PBMC from healthy donors. Description: Cytotoxicity, cell death by annexinV-PE labeling and flow cytometry, 24 h. It counts as cell-based, human. The note with it: 25 μM. The essentials: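 PBMC came from healthy donors, were freshly isolated by Ficoll-Paque density centrifugation and kept in complete RPMI 1640 medium. They were exposed to a range of test compound concentrations for 24 h. Positive cells were quantified by flow cytometry. Values are mean ± SD of three independent experiments.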

In series [8] the test system is Jurkat cells. Kind of series: Growing potential after removal of compounds and NAC, Trypan blue counting. It counts as cell-based, human. Particulars: 24h treatment with compound alone, viable cells 24 h and 48 h after removal. The essentials:
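Jurkat cells were treated with test compound, with or without NAC, for 24 h. They were then washed and transferred to fresh medium. Total cell number and viability were measured 24 and 48 h after removal of compound and NAC, by Trypan blue staining and counting in a Neubauer haemocytometer. Values are mean ± SD of three independent experiments.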

Series [9] deals with Jurkat-CN cells. Description: Necrotic versus apoptotic cell death, Trypan blue staining and morphology. Particulars: control Jurkat cells, 24 h. It is filed as cell-based, human. In outline: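 Jurkat-CN (empty-vector) and Jurkat-shBak cells were treated with test compound or cisplatin for 24 h, then stained with Trypan blue. Stained cells were scored as necrotic. Unstained cells showing blebbing and/or chromatin condensation were scored as apoptotic. Values are mean ± SD of three independent experiments.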

pIC50: −log10 of the molar value. Where only a bound is given, the exact number is not on record here.

Consider `N.N.[Cl][Pt][Cl]` [cisplatin, reference compound], for which the death of cells result in series [1] (25 μM, Jurkat control (CN) cells) is “around 60%”. Also, in series [2], the “sensitivity of Jurkat-shBak cells, in words” value was “completely resistant”.

Turning to “[Au{κ^2-C,N-C6H4(PPh2=N(C6H5)-2}(P{Cp(m-C6H4-SO3Na)2} 3)Cl]PF6 [compound 3]”, in series [3], the pIC50 (commonly the negative decadic logarithm of the IC50, by convention in mol/L) is 4.79. The compound further registered a killing of cells in [3] (25 μM) of 96%. In addition, the “type of cell death (necrosis versus apoptosis)” value in series [4] was “both apoptotic and necrotic cell death were prevented”; in [9] it was “necrosis and apoptosis at similar levels”. Further, in series [1] (10 μM, control Jurkat cells), the “cells bound annexin V-PE” value is on record as “around 50%”. The “time stable in solution” value in series [5] is listed as at most 24 h. Also, in [2], the “sensitivity of Jurkat-shBak cells, in words” value was “almost completely resistant”. In addition, the “protection from toxicity by MnTBAP” value in series [6] is “almost completely protected”. Further, the dead cells in series [7] is 33.5%. Further, the “growing potential after transfer to fresh medium” value in series [8] was “A fraction of cells”.

The values above are taken from article PMC3201811 (Journal of inorganic biochemistry, 2011).
